5 molecules from ChEMBL document CHEMBL5715947 (Blood Cancer J, 2011) can be followed below.

In data set [1] the test system is MV4-11. Description: Down regulation of JAK2 protein expression level in human MV4-11 cells harboring FLT3-ITD mutant at 5 nM after 24 hrs by Western blot analysis. Type of data set: functional, cell-based.
In data set [2] the test system is Receptor-type tyrosine-protein kinase FLT3 (Homo sapiens), P36888 [UNDEFINED MUTATION]. Particulars: MV4-11, dose 5.0 nM, time 24.0 hrs.
Data set [3] has as its system MV4-11. As to the kind of experiment: Down regulation of JAK2 protein expression level in human MV4-11 cells harboring FLT3-ITD mutant at 18 nM after 24 hrs by Western blot analysis. The format is functional, cell-based.
Data set [4] concerns Receptor-type tyrosine-protein kinase FLT3 (Homo sapiens), P36888 [UNDEFINED MUTATION]. Description: Inhibition of FLT3-ITD mutant in human MV4-11 cells assessed as reduction in phosphorylated FLT3 protein expression up to 1000 nM incubated for 3 hrs by Western blot analysis. The format is cell-based.
Data set [5] in a line: Selectivity ratio of IC50 for antiproliferative activity against human linifanib-resistant MV4-11 cells harboring FLT3-ITD mutant to IC50 for antiproliferative activity against human MV4-11 cells harboring FLT3-ITD mutant. The format is functional. In a few lines: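 Linifanib-resistant MV4-11 (MV4-11-R) and parental MV4-11 (MV4-11-P) cells, 2000–6000 cells/well, dosed on the seeding day in triplicate for 48 h, with final DMSO 0.1%. Viability was read by CellTiter-Glo luminescence. IC50 for each line came from dose-response curves, and the ratio is the resistant-line IC50 divided by the parental IC50.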

Data set [6] deals with MV4-11. As to the kind of experiment: Synergistic antiproliferative activity against human MV4-11 cells harboring FLT3-ITD mutant assessed as combination index at ED90 concentration incubated for 48 hrs in presence of JAKi-1 by CellTiter-Glo assay. Type of data set: functional. The method, boiled down:
(§1)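 Two drugs combined at a constant ratio based on each one's individual IC50. […] Cells seeded 2000–6000/well and treated the same day in triplicate for 48 h. Viability read by CellTiter-Glo. Synergy from dose-response data of the combination. Final DMSO 0.1%.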

Data set [7] concerns MV4-11. Description: Synergistic antiproliferative activity against human MV4-11 cells harboring FLT3-ITD mutant assessed as combination index at ED50 concentration incubated for 48 hrs in presence of JAKi-1 by CellTiter-Glo assay. The format is functional. In a few lines: as §1
Data set [8] is described as follows: Toxicity in BALB/c nude mouse xenografted with human MV4-11 cells harboring FLT-3 ITD mutant assessed as change in body weight at 25 to 100 mg/kg, po administered daily for 21 days. The format is organism-based. Particulars: in vivo, 504 h, dose 25-100 mg/kg, time 21 day.

SMILES strings stand for the structures. Activity calls are given as the source filed them. The calls are words filed in the database; no cut-off is given here.

Sequence of Receptor-type tyrosine-protein kinase FLT3 (Homo sapiens), P36888 [UNDEFINED MUTATION] (P36888 whole entry, looked up, stated change not applied): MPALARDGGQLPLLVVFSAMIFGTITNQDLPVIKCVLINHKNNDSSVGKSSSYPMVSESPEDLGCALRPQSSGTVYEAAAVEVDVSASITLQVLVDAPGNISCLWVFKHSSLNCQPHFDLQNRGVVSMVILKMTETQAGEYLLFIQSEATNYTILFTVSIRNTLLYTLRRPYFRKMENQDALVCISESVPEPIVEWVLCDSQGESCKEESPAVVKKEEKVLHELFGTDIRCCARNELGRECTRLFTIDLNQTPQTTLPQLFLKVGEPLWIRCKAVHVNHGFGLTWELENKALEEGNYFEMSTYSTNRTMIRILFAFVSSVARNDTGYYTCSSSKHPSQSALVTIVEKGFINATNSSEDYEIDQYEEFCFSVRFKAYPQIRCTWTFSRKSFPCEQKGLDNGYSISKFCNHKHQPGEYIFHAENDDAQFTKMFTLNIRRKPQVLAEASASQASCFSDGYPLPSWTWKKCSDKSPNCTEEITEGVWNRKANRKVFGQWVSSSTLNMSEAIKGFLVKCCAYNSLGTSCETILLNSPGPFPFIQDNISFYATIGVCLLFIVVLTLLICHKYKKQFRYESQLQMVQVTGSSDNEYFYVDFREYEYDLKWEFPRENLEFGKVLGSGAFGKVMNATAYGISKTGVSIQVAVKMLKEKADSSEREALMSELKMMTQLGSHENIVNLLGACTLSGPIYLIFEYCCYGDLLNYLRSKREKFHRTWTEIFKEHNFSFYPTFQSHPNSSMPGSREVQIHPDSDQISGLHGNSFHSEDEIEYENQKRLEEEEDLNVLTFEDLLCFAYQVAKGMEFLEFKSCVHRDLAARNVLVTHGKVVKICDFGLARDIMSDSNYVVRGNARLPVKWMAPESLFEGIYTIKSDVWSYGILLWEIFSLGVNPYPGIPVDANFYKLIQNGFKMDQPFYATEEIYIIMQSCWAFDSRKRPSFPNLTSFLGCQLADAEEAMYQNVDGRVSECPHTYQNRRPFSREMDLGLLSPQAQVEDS

Regarding `CCN(CC)CCNC(=O)c1c(C)[nH]c(/C=C2\C(=O)Nc3ccc(F)cc32)c1C`, the result with MV4-11 [1] was inactive. In addition, in data set [2], the inhibition result was “Active”.

On to `Cc1cc(Nc2cc(N3CCN(C)CC3)nc(Sc3ccc(NC(=O)C4CC4)cc3)n2)n[nH]1`, for which the result with MV4-11 [3] was inactive.

For `CC(C)(C)c1nc2c3ccc(F)cc3c3c(=O)[nH]ccc3c2[nH]1`, in data set [4], the inhibition entry was “inactive”.

As to `Cc1ccc(F)c(NC(=O)Nc2ccc(-c3cccc4[nH]nc(N)c34)cc2)c1` [LINIFANIB], in the data set on MV4-11 [1], the outcome was inactive. In addition, the inhibition entry in data set [2] was “Active”. Besides, the “Ratio IC50” value in data set [5] was 127. For the same molecule, the results for the CI in the data set with MV4-11 [6] and with MV4-11 [7] were 0.8 and 0.73, respectively.

As for `C1=C/COCc2cc(ccc2OCCN2CCCC2)Nc2nccc(n2)-c2cccc(c2)COC/1` [PACRITINIB], the Activity result in data set [8] is recorded as “Non-Toxic”.
